Bioassay records deposited in PubChem BioAssay by Broad Institute.
Ecoli rRNA inh – reduced GFP signal of wild-type E. coli, primary screen, bacterial rRNA inhibitor project, GFP/RFP fluorescence, OD600, single point; E. coli WT GFP vs humanized-ribosome RFP mutants, 24 h; hits give low values; DMSO median 0, no signal -100; GFP signal change (wild-type ribosome), % (test concentration not listed); 1.6% of 350,000 active; AID 720706, 2013;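 active = significant combined selectivity score with lowered wild-type GFP, culture density cut under 30%, mutant RFP and density less affected; inactive = any of these conditions unmet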
PglD inh – C. jejuni PglD acetyltransferase inhibitors, primary screen, biochemical, DTNB colorimetric, single point. purified PglD enzyme, DTNB colorimetric CoA detection. inhibition, % at 12.5 µM. 0.098% of 360,000 active. AID 602405, 2012; in the data active = inhibition above about 16%, passing the limit was not always enough; inconclusive = no clear call, values can overlap the other calls
Vif inh – HIV Vif self-association inhibitors, primary screen, imaging, HEK293T, single point; inhibition, % at 7.49 µM; HEK293T cells, Vif self-association by quenched fluorescence, 24 h; 0.35% of 340,000 active; in the data active = inhibition above about 50%, passing the limit was not always enough; inconclusive = no clear call, values can overlap the other calls; inactive = below about 31%
FGF22 binding – binders of human FGF22 protein, primary screen, FGF22 synaptogenesis inhibitor project, biophysical, thermal shift, single point; AID 651658, 2012; Fibroblast growth factor 22 (Homo sapiens), Q9HCT0; 1.5% of 340,000 active; recombinant FGF22 thermal shift, SYPRO orange fluorescence; percent of sucrose octasulfate shift, DMSO zero; activity (Tm shift, normalised), % at 9.99 µM;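 active = mean Tm shift, scaled 0 neutral to 100 positive control, at about 1.3% or above, every replicate too, limit read from the data; inconclusive = no clear call, values can overlap the other calls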
Target sequence (Q9HCT0 whole entry, looked up): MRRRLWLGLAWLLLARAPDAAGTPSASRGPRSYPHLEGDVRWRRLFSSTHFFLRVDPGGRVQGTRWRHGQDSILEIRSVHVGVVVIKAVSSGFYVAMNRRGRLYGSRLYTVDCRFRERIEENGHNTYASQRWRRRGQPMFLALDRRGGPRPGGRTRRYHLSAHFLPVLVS
Cneo AK release – Cryptococcus neoformans cell lysis inducers, primary screen, AK release luminescence, single concentration | 0.2% of 360,000 active | AID 651654, 2012 | lysis activity, % at 15 µM | C. neoformans lysis, adenylate kinase release luminescence, 4 h; normalised: neutral wells 0, clomiphene wells 100;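 active = mean lysis activity across replicates of at least 80%, whatever share of replicates individually reach that level; inactive = mean lysis activity below 80%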
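Material – log-phase Cryptococcus neoformans yeast cells · Input – 5 × 10^6 yeast cells/mL · Medium – fresh YPD growth medium · Doses – single compound concentration per well · Timing – static 4 h at 37 °C with compound, 1 h detection · Detection – adenylate kinase release luminescence · Read-out – signal increase indicating cell lysis · Control set – Clomiphene as positive lysis control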
PGC1a acetyl inh – inhibitors of PGC1a acetylation signal, primary screen, cell-based, U2OS, AlphaScreen, inhibitor mode | AlphaScreen anti-acetyl-lysine; with virally co-expressed GCN5 acetyltransferase | inhibition, % at 15.6 µM | 0.17% of 350,000 active | AID 651687, 2012;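 active = every replicate shows inhibition of at least 40%; inconclusive = mean inhibition at least 40% but some replicate below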;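 note: 0% = neutral control wells and 100% = positive control wells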
* marks the source's active call; other numbers are inactive results; ? = inconclusive; nt = no result given. A selection: hits, their analogues and other compounds. The true share with any hit is near 2.9%.

SMILES | Ecoli rRNA inh | PglD inh | Vif inh | FGF22 binding | Cneo AK release | PGC1a acetyl inh
Nc1ncnc2c1ncn2[C@@H]1O[C@H](COP(=O)(O)O)[C@@H](O)[C@H]1O | nt | 0 | 106* | 0 | -3 | 5
Cc1ccccc1C(=O)NCC(=O)O | 8 | -9 | 1 | 43* | -2 | 9
C[C@H]1CN([C@@H](C)CO)C(=O)c2cc(NS(=O)(=O)c3ccc(F)cc3)ccc2O[C@H]1CN(C)C | -7 | -4 | nt | 0 | -1 | -3
O=C(COn1nnc2ccc(Cl)cc21)NC12CC3CC(CC(C3)C1)C2 | nt | nt | 11 | nt | nt | 85*
COCCOC(=O)N1C(=O)[C@@]2(c3ccccc31)[C@H](c1ccccc1OCCO)N1[C@H](c3ccccc3)[C@H](c3ccccc3)OC(=O)[C@H]1[C@@H]2C(N)=O | nt | -6 | nt | 24* | -1 | nt
COc1cccc(NC(=O)c2cccc(NC(=O)c3ccco3)c2)c1 | -14 | nt | -1 | 43* | 1 | -9
CC1=NN(C(N)=S)C(=O)C1N=Nc1c(Cl)cc([N+](=O)[O-])cc1Cl (stereo not drawn) | -26* | -5 | -3 | 0 | 0 | -1
CCC(=O)N(C)C[C@@H]1Oc2cc(-c3ccc(C)cc3)ccc2S(=O)(=O)N([C@H](C)CO)C[C@@H]1C | -2 | -2 | nt | 0 | -6 | 11
c1ccc2c(-c3csc(-c4ccncc4)n3)c[nH]c2c1 | -27* | -6 | 0 | 0 | -3 | -3
Cc1cc(C)c2sc(N(CCCN(C)C)C(=O)c3ccc(Br)s3)nc2c1 | -8 | 2 | -1 | 0 | 8 | -15
C[C@H](CO)N1C[C@H](C)[C@@H](CN(C)Cc2cccnc2)Oc2cc(Br)ccc2S1(=O)=O | -11 | 2 | nt | 0 | -4 | 4
CCN(CC)C(=O)c1sc2nc(-c3cccs3)cc(-c3ccc(Cl)cc3)c2c1N | nt | 0 | ? | nt | 0 | 0
CC(NC1CCCCC1)C(=O)NN=C(c1ccccc1)c1ccccc1 (stereo not drawn) | -25* | nt | 9 | 0 | nt | nt
CNC[C@@H]1OCCCC[C@@H](C)Oc2ccc(NC(=O)Nc3cccc4ccccc34)cc2C(=O)N([C@H](C)CO)C[C@@H]1C | 1 | nt | nt | nt | nt | 0
Cc1ccc(S(=O)(=O)N2CCCCC2)cc1NC(=O)CSc1nncn1-c1ccccc1 | nt | nt | 2 | 43* | nt | nt
Cc1nnc(C)n1/N=C/c1c(O)ccc2ccccc12 | 3 | -7 | -1 | 0 | 3 | 2
CCOC(=O)C1CCN(C(=O)COc2ccc([N+](=O)[O-])cc2)CC1 | 8 | nt | -3 | 43* | nt | 8
COc1ccc(C(=O)Nc2ccc3c4c(cccc24)CC3)cc1 | nt | nt | -14 | nt | nt | 86*
COc1cc(/C=C/C(=O)OCC(=O)N(C)Cc2ccccc2)ccc1O | nt | -1 | 51* | 0 | -3 | nt
COc1cc(/C=N/NC(=O)c2cccc(NC(=O)c3ccccc3Cl)c2)ccc1O | -8 | nt | 10 | 0 | nt | 6
COc1cc(C(Nc2ccccn2)c2c(NC(=O)c3ccco3)sc(C)c2C)cc(OC)c1OC (stereo not drawn) | 3 | -2 | -11 | 44* | -2 | 2
C[C@@H]1CCCCO[C@H](CN(C)C(=O)NC2CCCCC2)[C@H](C)CN([C@@H](C)CO)C(=O)c2cc(NC(=O)CCC(F)(F)F)ccc2O1 | 1 | -1 | nt | -1 | 40 | nt
O=C(C1CC1)N1C[C@@H]2[C@H](c3ccccc31)[C@H](CO)N2S(=O)(=O)c1ccccc1 | 0 | 3 | nt | nt | 1 | -1
Nc1ccccc1O | nt | 0 | -8 | nt | -1 | -11
COc1cccc(-c2csc(NC(=O)Nc3ccccc3)n2)c1 | -28* | -2 | -26 | 1 | 5 | nt
SMILES | Ecoli rRNA inh | PglD inh | Vif inh | FGF22 binding | Cneo AK release | PGC1a acetyl inh
Cc1noc(C)c1S(=O)(=O)Nc1ccc2c(c1)CC(=O)N([C@@H](C)CO)C[C@@H](C)[C@H](CN(C)S(=O)(=O)c1c(C)noc1C)O2 | 4 | 0 | nt | 0 | -13 | -1
CCOC(=O)CSc1ccc(C(=O)N2CCN(C)CC2)cc1[N+](=O)[O-] | 8 | -3 | -1 | 43* | -11 | -17
CC(Sc1nc2ccccc2s1)C(=O)Nc1ccc2c(c1)OCO2 (stereo not drawn) | nt | nt | 2 | nt | nt | nt
COCCCNC(=O)CSc1c2c(nc3ccc(Cl)cc13)CCCC2 | -23* | nt | 4 | 0 | nt | nt
c1coc(CNc2nc(N3CCCCC3)nc3ccccc23)c1 | nt | -20 | -24 | nt | 1 | -26
O=C(NC1Cc2ccccc2C1)[C@@H]1[C@@H](CO)[C@@H]2Cn3c(cccc3=O)[C@H]1N2C(=O)CC1CC1 | 2 | 7 | nt | 0 | -2 | nt
COc1cc(NCCCNC(C)C)c2nccc(C)c2c1 | 19 | -3 | 67* | 0 | 1 | 5
Cc1oc(-c2cccc(C(F)(F)F)c2)nc1CN1CCN(c2ccccn2)CC1 | -58 | 5 | 4 | 43* | -6 | 20
CCCn1c(SCC(=O)NC(=O)NC(C)(C)C)n[nH]c1=O | 8 | nt | 1 | 43* | nt | nt
O=C(N=Nc1c(O)[nH]c2ccc(Br)cc12)c1ccco1 | -6 | -6 | nt | 0 | 0 | -6
C[C@@H]1CCCCO[C@H](CN(C)C(=O)C2CCCCC2)[C@@H](C)CN([C@@H](C)CO)C(=O)c2cc(NC(=O)CCCN(C)C)ccc2O1 | -3 | 3 | nt | -1 | 46 | 3
CCC(=O)Nc1ccc2c(c1)OC[C@@H](C)N(CC1CCOCC1)C[C@H](C)[C@H](OC)CN(C)C2=O | 4 | 1 | nt | 0 | -2 | 3
CC(C)(C)c1cc(OC(=O)C2CCCC2)ccc1O | 14 | 0 | 0 | 0 | -3 | 7
Cc1cc(C)nc(N/N=C/c2ccccc2)n1 | 16 | nt | 8 | 0 | nt | 8
C[C@@H]1CN([C@@H](C)CO)C(=O)Cc2cc(NC(=O)Nc3ccc4c(c3)OCO4)ccc2O[C@H]1CN(C)CC1CCCCC1 | -4 | 1 | nt | 0 | 4 | -9
O=C(NN=C1CCCC1)c1cc(Cl)cc(Cl)c1O | -29* | 10 | 11 | -1 | -1 | 6
CC(=O)NNC(=O)c1sc(=S)n2c1[nH]c(=O)c1sccc12 | 5 | nt | 3 | 43* | nt | -4
COc1cc(/C=C2/SC(=S)N(CC(=O)O)C2=O)ccc1OC(=O)c1cccs1 | -19* | nt | 9 | nt | nt | 5
O=C1N/C(=N\S(=O)(=O)Cc2ccccc2)S/C1=C/c1cc([N+](=O)[O-])ccc1O | -20* | nt | -1 | 0 | nt | -1
Cc1ccc(SCC(=O)Nc2ccccc2N2CCOCC2)cc1 | -28* | 5 | -3 | 0 | 1 | -2
